From PubChem
rRNA inh HTS: reduced GFP signal of wild-type E. coli, primary screen, bacterial rRNA inhibitor project, GFP/RFP fluorescence, OD600, single point; E. coli WT GFP vs humanized-ribosome RFP mutants, 24 h; hits give low values; DMSO median 0, no signal -100; GFP signal change (wild-type ribosome), % (concentration not given with the values); hit rate 1.6% among 350,000; AID 720706, 2013;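 active = significant combined selectivity score with lowered wild-type GFP, culture density cut under 30%, mutant RFP and density less affected; inactive = any of these conditions unmet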
E-sel inducer: E-selectin induction in HUVECs, primary screen, imaging, HUVEC, immunofluorescence imaging, single point. P16581. normalized: neutral wells 0, TNF-alpha wells 100. activation, % at 7.58 µM. hit rate 0.37% among 260,000. AID 686992, 2013;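 active = mean E-selectin-positive cell signal at least 10% of the positive control, reached in at least 60% of replicates, without over 20% cell loss; inconclusive = no rule given, readout overlaps actives, possibly toxicity-flagged; inactive = the rest, including those meeting only one limit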
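Assay system: HUVEC primary endothelial cells. Input: 3,000 HUVEC seeded per well. Doses: one compound dose added by pin transfer. Read-out basis: % PE-positive cells. Benchmarks: TNF-alpha high, DMSO low. Detection: immunofluorescence imaging. Buffer or medium: EGM-2, gelatin.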
RAD54 branch: inhibitors of human RAD54 branch migration, primary screen, biochemical, fluorescence, single point | RAD54 Holliday junction branch migration, FAM/BHQ fluorescence | DNA repair and recombination protein RAD54-like (Homo sapiens), Q92698 | inhibition, % at 10.4 µM | hit rate 0.14% among 360,000;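 active = mean normalized replicate activity at least 40 and at least half of replicates scoring 40 or more; inconclusive = only one of the two criteria met; inactive = mean below 40 and under half of replicates reaching 40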;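 note: inhibitors cause a drop in the FAM fluorescence signal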
PglD DTNB: C. jejuni PglD acetyltransferase inhibitors, primary screen, biochemical, DTNB colorimetric, single point | UDP-N-acetylbacillosamine N-acetyltransferase PglD (Campylobacter jejuni) | purified PglD enzyme, DTNB colorimetric CoA detection | inhibition, % at 12.5 µM | hit rate 0.098% among 360,000 | AID 602405, 2012; in the data active = inhibition above about 16%, passing the limit was not always enough; inconclusive = no clear call, values can overlap the other calls
Xi reactivation: activators of inactive X chromosome reactivation, primary screen, imaging, XiGFP fibroblasts, GFP high-content imaging, set 2; XiGFP mouse fibroblasts, % GFP-positive cells imaging, 3 d; cells co-treated with 5-aza-dC sensitizer; scaled so ellipticine positive control = 100%; activation, % at 7.58 µM; hit rate 0.055% among 360,000;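 active = mean normalized replicate activation at least 10% and every replicate at or above 10%; inconclusive = only one of the two criteria met; inactive = mean below 10% and not all replicates reach 10%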
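System: SV40-immortalized XiGFP fibroblast cells, line 68-5-11 / Incubation: 3-day compound exposure, then 15 min fixation at room temperature / Compound: single concentration per compound, delivered by pin transfer / Buffer or medium: DMEM plus 5-aza-dC sensitizer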
RAD52 anneal inh: RAD52 DNA annealing inhibitors, primary screen, biochemical, FRET, single point, set 2; inhibition, % at 18.7 µM; DNA repair protein RAD52 homolog (Homo sapiens), P43351; hit rate 0.46% among 360,000; AID 651710, 2012; recombinant RAD52 DNA annealing, FRET fluorescence;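 active = every replicate showing at least 50% inhibition; inconclusive = mean inhibition at least 50% but not in every replicate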
Target sequence (P43351 whole entry, looked up): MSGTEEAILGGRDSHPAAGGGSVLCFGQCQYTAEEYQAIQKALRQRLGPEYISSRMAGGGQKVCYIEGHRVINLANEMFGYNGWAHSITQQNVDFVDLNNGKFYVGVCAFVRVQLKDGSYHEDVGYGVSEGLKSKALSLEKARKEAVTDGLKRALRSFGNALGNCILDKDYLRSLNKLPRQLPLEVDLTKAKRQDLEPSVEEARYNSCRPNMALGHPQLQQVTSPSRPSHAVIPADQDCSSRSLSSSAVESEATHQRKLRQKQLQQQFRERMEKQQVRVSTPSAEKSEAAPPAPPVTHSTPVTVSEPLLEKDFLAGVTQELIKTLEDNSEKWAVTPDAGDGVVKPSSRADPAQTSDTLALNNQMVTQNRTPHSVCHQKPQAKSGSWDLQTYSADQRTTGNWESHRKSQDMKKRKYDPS
AID977621: growth inhibition of wild-type GFP E. coli, dose response, H69 mutant RFP, cherry-pick. shares compounds with rRNA inh HTS. E. coli wild-type GFP strain growth, fluorescence, 24 h. 1,900 tested, under 10 active. activity change, negative = inhibition at 50 µM;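 active = Wild-type ribosome reporter drop at least double the humanized mutant ribosome reporter drop, growth loss under a set limit; inconclusive = no clear call, values can overlap the other calls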;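 note: wild-type GFP and H69 mutant RFP strains grown together 50/50 in each well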
AID977628: E. coli growth inhibition, wild-type GFP versus h24 humanized RFP strain, dose response, h24 mutant RFP vs wild-type GFP, cherry-pick. 1,900 tested, under 10 active. activity change, negative = inhibition at 50 µM. E. coli WT GFP strain growth, fluorescence, 24 h. shares compounds with rRNA inh HTS;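 active = compound lowering the normal-ribosome reporter at least twice as much as the humanized-ribosome reporter, growth loss under a set limit; inconclusive = no clear call, values can overlap the other calls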;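 note: wild-type GFP and h24 humanized RFP strains co-cultured 1 to 1 per well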
Each line names hits and unclear results; the compound was inactive in the other large screens (follow-up assays come after a bar, where shown). In the library only some 2% were active in any assay of this set; here they are far more common.

O=C(c1sc2ccccc2c1Cl)N1CCC2(CC1)OCCO2	rRNA inh HTS -19.6 (no result: E-sel inducer, Xi reactivation) | AID977621 inactive | AID977628 inactive
COC(=O)[C@H]1[C@H](CO)[C@H]2Cn3c(ccc(C4=CCCC4)c3=O)[C@@H]1N2C(=O)C1CCCCC1	none (no result: RAD54 branch, PglD DTNB, RAD52 anneal inh)
CC(C)CCn1c(N)c(C(=O)NCc2cccs2)c2nc3ccccc3nc21	rRNA inh HTS -21.9 (no result: E-sel inducer, Xi reactivation) | AID977621 inactive | AID977628 inconclusive
Cc1c(C(=O)Nc2ccccc2)c2cc(O)ccc2n1Cc1ccccc1	rRNA inh HTS -19.8 | AID977621 inactive | AID977628 inconclusive
CC(C)Cc1nc(N2CCNCC2)c(C#N)c2c1CCC2	rRNA inh HTS -20.7 | AID977621 inactive
COC(=O)[C@H]1[C@H](CO)[C@H]2Cn3c(ccc(-c4ccccc4)c3=O)[C@@H]1N2S(=O)(=O)c1ccccc1C	none
Oc1c(Br)cc(Br)cc1Br	rRNA inh HTS -21.4 (no result: E-sel inducer, Xi reactivation) | AID977621 inactive | AID977628 inactive
CC(=O)N1C[C@@H]2N[C@H](C1)C2c1ccccc1 (some centres not stated)	none (no result: E-sel inducer, RAD54 branch, PglD DTNB, RAD52 anneal inh)
CCC[N+]12CCC(CC1)C(C(O)(c1ccccc1)c1ccccc1)C2 (configuration not stated)	none
CSc1ccc(CN2CCN(Cc3ccccc3Cl)CC2)cc1	rRNA inh HTS -22.5 (no result: E-sel inducer, RAD54 branch, PglD DTNB) | AID977628 inconclusive
CCOC(=O)C12C(=O)OCC1C2c1ccccc1 (configuration not stated)	rRNA inh HTS -4.1 (no result: RAD54 branch, PglD DTNB) | AID977621 inactive | AID977628 inactive
CC1=C2C[C@H]3[C@@H](CC=C4C[C@@H](O)CC[C@@]43C)[C@@H]2CC[C@]12O[C@@H]1C[C@H](C)CN[C@@H]1C2C (some centres not stated)	none (no result: rRNA inh HTS, E-sel inducer, RAD54 branch, PglD DTNB, Xi reactivation)
Cc1cccn2c(=O)c3c(nc12)N1CCc2ccccc2C1C1(C3)C(=O)NC(=O)N(C)C1=O (configuration not stated)	none (no result: rRNA inh HTS, E-sel inducer, Xi reactivation, RAD52 anneal inh)
CC=Cc1ccc2n(c1=O)C[C@H]1[C@H](CO)[C@@H](C(=O)OC)[C@@H]2N1CC1CCOCC1 (mixture of isomers)	none
OCCNc1c2c(nc3ccccc13)CCCC2	none (no result: rRNA inh HTS, E-sel inducer, PglD DTNB, Xi reactivation, RAD52 anneal inh)
